Laboratory results: ChEMBL document CHEMBL1130418, “Synthesis and evaluation of 6-(dibromomethyl)-5-nitropyrimidines as potential antitumor agents” (J Med Chem, 1997)

Experiments:
[1] = species on record: Mus musculus; assay: The initial growth rate of cells in the presence at the screen concentration 100 mM in leukemic cells (L1210) of mice; assay type: functional
[2] = system: HEp-2; assay: The concentration required to decrease the estimate of the minimum fraction of human epidermoid carcinoma cells that survived treatment to 50% (H.Ep.2); cell proliferation was not slowed at the screen concentration 100 mM; assay type: functional, cell-based
How it was run: (§1)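 Surviving fraction in H.Ep.2 monolayers exposed to compound from day 1 after seeding, with duplicate flasks counted on days 1, 2 and 4. The exponential growth curve was back-extrapolated to zero time, and the intercept was expressed as a percentage of initial cells. The value is the concentration that lowers this minimum surviving fraction to 50%.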

[3] = species on record: Mus musculus; assay: Concentration required to decrease the growth rate to 50% of control; cell proliferation was not slowed at the screen concentration 100 mM; assay type: functional, organism-based
How it was run: (§2)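 Antiproliferative assay in L1210 murine leukemia or H.Ep.2 human epidermoid carcinoma cells. Cells were counted over time with compound present. Growth rate is the slope of log cell number versus time as a percentage of the control slope. IC50 is the concentration that lowers the growth rate to 50% of control. Values are usually the mean of two concentration–response determinations.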

[4] = species on record: Mus musculus; assay: The concentration required to decrease the estimate of the minimum fraction of leukemic cells (L1210) of mice that survived treatment to 50%; cell proliferation was not slowed at the screen concentration 100 mM; assay type: functional
How it was run: (§3)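 Surviving-fraction estimate in L1210 suspension cultures (Fischer's medium) counted daily over 3 days across compound concentrations. The exponential part of each growth curve was extrapolated back to zero time, and the intercept was expressed as a percentage of the initial cell number. The value is the concentration that lowers this minimum surviving fraction to 50%.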

[5] = system: HEp-2; assay: Concentration required to decrease the growth rate to 50% of control on H.Ep.2 cells; cell proliferation was not slowed at the screen concentration 100 mM; assay type: functional, cell-based, Homo sapiens
[6] = system: HEp-2; assay: The initial growth rate of cells in the presence at the screen concentration 100 mM in human epidermoid carcinoma cells (H.Ep.2); assay type: functional
How it was run: (§4)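 H.Ep.2 monolayers were seeded at 2×10^4 cells per flask and switched after 1 day to medium containing compound at the single screen concentration. Duplicate flasks were counted on days 1, 2 and 4. The initial slope of log cell number versus time is given as a percentage of the untreated control slope.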

[7] = species on record: Mus musculus; assay: The concentration required to decrease the estimate of the minimum fraction of leukemic cells (L1210) of mice that survived treatment to 50%. * indicates cell proliferation was not slowed down at screen concentration 10 mM; assay type: functional; how it was run: as §3
[8] = species on record: Mus musculus; assay: Concentration required to decrease the growth rate to 50% of control.; cell proliferation was not slowed down at screen concentration 10 mM; assay type: functional, organism-based; how it was run: as §2
[9] = species on record: Mus musculus; assay: The initial growth rate of cells in the presence at the screen concentration 10 mM in leukemic cells (L1210) of mice; assay type: functional
[10] = species on record: Mus musculus; assay: Concentration required to decrease the growth rate to 50% of control; assay type: functional, organism-based; how it was run: as §2
[11] = species on record: Mus musculus; assay: The concentration required to decrease the estimate of the minimum fraction of leukemic cells (L1210) of mice that survived treatment to 50%; assay type: functional, organism-based; how it was run: as §3
[12] = system: HEp-2; assay: The initial growth rate of cells in the presence at the screen concentration 10 mM in human epidermoid carcinoma cells (H.Ep.2); assay type: functional; how it was run: as §4
[13] = system: Mus musculus; assay: Percent treated to untreated control was measured on Leukemia-bearing mice at the dose of 25 mg/kg; assay type: functional
[14] = species on record: Mus musculus; assay: The concentration required to decrease the estimate of the minimum fraction of leukemic cells (L1210) of mice that survived treatment to 50%; no evidence of surviving cell; assay type: functional, organism-based; how it was run: as §3
[15] = system: HEp-2; assay: Concentration required to decrease the growth rate to 50% of control on H.Ep.2 cells.; assay type: functional, cell-based; conditions: Homo sapiens
[16] = system: Mus musculus; assay: Percent treated to untreated control was measured on Leukemia-bearing mice at the dose of 6.25 mg/kg; assay type: functional
How it was run: (§5)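 Mice were inoculated with P388 leukemia cells, and compound was injected once daily on days 1–5 after inoculation at doses of 200 down to 6.25 mg/kg/injection. T/C% is the life span of treated mice divided by that of untreated tumor-bearing control mice, ×100.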

[17] = system: Mus musculus; assay: Percent treated to untreated control was measured on Leukemia-bearing mice at the dose of 12.5 mg/kg; assay type: functional; how it was run: as §5
[18] = system: HEp-2; assay: The concentration required to decrease the estimate of the minimum fraction of human epidermoid carcinoma cells that survived treatment to 50% (H.Ep.2); assay type: functional, cell-based; how it was run: as §1
[19] = system: HEp-2; assay: The concentration required to decrease the estimate of the minimum fraction of human epidermoid carcinoma cells that survived treatment to 50% (H.Ep.2); cell proliferation was not slowed down at screen concentration 100 mM; assay type: functional, cell-based; how it was run: as §1
[20] = species on record: Mus musculus; assay: The concentration required to decrease the estimate of the minimum fraction of leukemic cells (L1210) of mice that survived treatment to 50%; cell proliferation was not slowed down at screen concentration 100 mM; assay type: functional; how it was run: as §3
[21] = species on record: Mus musculus; assay: Concentration required to decrease the growth rate to 50% of control; cell proliferation was not slowed down at screen concentration 100 mM; assay type: functional, organism-based; how it was run: as §2
[22] = species on record: Mus musculus; assay: The concentration required to decrease the estimate of the minimum fraction of leukemic cells of mice that survived treatment to 50% (L1210); no evidence of survivin cell
[23] = species on record: Mus musculus; assay: The concentration required to decrease the estimate of the minimum fraction of leukemic cells of mice that survived treatment to 50%; no evidence of surviving cell; assay type: functional, organism-based
How it was run: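 Minimum surviving fraction was estimated by back-extrapolating the exponential portion of treated-cell growth curves to zero time, as a percentage of the initial cell number. The value is the concentration that lowers this to 50%.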

[24] = species on record: Mus musculus; assay: Concentration required to decrease the growth rate to 50% of control; cell proliferation was not slowed down at screen concentration 10 mM; assay type: functional, organism-based; how it was run: as §2
[25] = system: Mus musculus; assay: Percent treated to untreated control was measured on Leukemia-bearing mice at the dose of 100 mg/kg; assay type: functional; how it was run: as §5
[26] = system: Mus musculus; assay: Percent treated to untreated control was measured on Leukemia-bearing mice at the dose of 50 mg/kg; assay type: functional; how it was run: as §5
[27] = species on record: Mus musculus; assay: The concentration required to decrease the estimate of the minimum fraction of leukemic cells (L1210) of mice that survived treatment to 50%. * indicates cell proliferation was not slowed down at screen concentration 100 mM; assay type: functional, organism-based; how it was run: as §3

COc1nc(C)c([N+](=O)[O-])c(OC)n1
Control [1]: 104%
IC50 [2]: Cell proliferation not slowed
IC50 [3]: Cell proliferation not slowed
IC50 [4]: Cell proliferation not slowed
IC50 [5]: Cell proliferation not slowed
Control [6]: 90%

COc1nc(/C=C\N(C)C)c([N+](=O)[O-])c(OC)n1
IC50 [7]: Cell proliferation not slowed
IC50 [8]: Cell proliferation not slowed
Control [9]: 87%

COc1nc(C(Br)Br)c([N+](=O)[O-])c(N2CCCCC2)n1
IC50 [10]: 0.54 µM
Control [9]: 0%
IC50 [11]: 1.8 µM
Control [12]: 36%

COc1nc(N)c([N+](=O)[O-])c(C(Br)Br)n1
Control [1]: 0%
IC50 [10]: 2 µM
T/C [13]: 91%
IC50 [14]: Not Active
IC50 [15]: 1.6 µM
T/C [16]: 104%
T/C [17]: 100%
IC50 [18]: 3.3 µM
Control [6]: 0%

COc1nc(C=O)c([N+](=O)[O-])c(N(C)C)n1
Control [1]: 0%
IC50 [10]: 5.9 µM
IC50 [11]: 12 µM

CNc1nc(OC)nc(C(Br)Br)c1[N+](=O)[O-]
Control [1]: 0%
IC50 [10]: 2.3 µM
IC50 [11]: 2 µM
Control [6]: 0%

CCN(CC)c1nc(OC)nc(C(Br)Br)c1[N+](=O)[O-]
Control [1]: 0%
IC50 [10]: 5.8 µM
IC50 [11]: 5.6 µM
Control [6]: 0%

COc1nc(CBr)c([N+](=O)[O-])c(OC)n1
Control [1]: 0%
IC50 [10]: 8 µM
IC50 [11]: 25 µM
Control [6]: 0%

CCCOc1nc(C(Br)Br)c([N+](=O)[O-])c(N2CCOCC2)n1
IC50 [10]: 2.3 µM
Control [9]: 13%
IC50 [11]: 6.1 µM

COc1nc(CO)c([N+](=O)[O-])c(N2CCOCC2)n1
Control [1]: 100%
IC50 [19]: Cell proliferation not slowed
IC50 [20]: Cell proliferation not slowed
IC50 [5]: Cell proliferation not slowed
IC50 [21]: Cell proliferation not slowed
Control [6]: 100%

CCOc1nc(C(Br)Br)c([N+](=O)[O-])c(N2CCOCC2)n1
IC50 [22]: Not Active
Control [1]: 13%
IC50 [10]: 3.6 µM

CCOc1nc(OCC)c([N+](=O)[O-])c(C(Br)Br)n1
Control [1]: 0%
IC50 [10]: 7.2 µM
IC50 [23]: Not Active

COc1nc(C(Br)Br)c([N+](=O)[O-])c(N2CCCC2)n1
IC50 [10]: 0.9 µM
Control [9]: 0%
IC50 [11]: 1 µM

COc1nc(OC)c([N+](=O)[O-])c(C(Br)Br)n1
Control [1]: 0%
IC50 [10]: 1.9 µM
IC50 [23]: Not Active
IC50 [15]: 2.5 µM
IC50 [18]: 2.7 µM
Control [6]: 0%

COc1nc(C=P(c2ccccc2)(c2ccccc2)c2ccccc2)c([N+](=O)[O-])c(OC)n1
IC50 [7]: Cell proliferation not slowed
Control [9]: 93%
IC50 [24]: Cell proliferation not slowed

COc1nc(C(Br)Br)c([N+](=O)[O-])c(N2CCOCC2)n1
Control [1]: 0%
T/C [25]: 87%
IC50 [10]: 0.32 µM
T/C [13]: 109%
IC50 [11]: 0.56 µM
IC50 [15]: 1.6 µM
T/C [26]: 101%
IC50 [18]: 2.8 µM
Control [6]: 0%

Cc1nc(Cl)nc(Cl)c1[N+](=O)[O-]
Control [1]: 104%
IC50 [27]: Cell proliferation not slowed
IC50 [21]: Cell proliferation not slowed
